Laboratory results reported in ChEMBL document CHEMBL1152377, “[(11)C]PR04.MZ, a promising DAT ligand for low concentration imaging: Synthesis, efficient (11)C-O-methylation and initial small animal PET studies” (Bioorg Med Chem Lett, 2009).

Columns and labels:
[1] = molecular target: Sodium-dependent dopamine transporter (Homo sapiens, UniProt Q01959); assay: Inhibition of human dopamine transporter
[2] = Ratio of drug uptake in striatum to cerebellum of Sprague-Dawley rat at 37 MBq, iv treated 45 mins after DAT inhibitor GBR-12909 challenge measured after 30 mins; assay type: ADME, organism-based; details: in vivo, 0.5 h
Outline: (§1)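 Same male Sprague–Dawley rat, rescanned after baseline. GBR12909 1.5 mg/kg given 45 min before a second 37 MBq tracer dose. Dynamic acquisition for 60 min, started at injection. Read-out is the striatum/cerebellum radioactivity-concentration ratio at the 15, 30 and 60 min time frames.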

[3] = Ratio of drug uptake in striatum to cerebellum of Sprague-Dawley rat at 37 MBq, iv after 15 mins; assay type: ADME, organism-based; details: in vivo, 0.25 h
Outline: (§2)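 Male Sprague–Dawley rat, baseline small-animal PET. Tracer given at 37 MBq (1 mCi), specific activity 67 GBq/µmol. Full dynamic scan for 60 min, acquisition starting with tracer injection. Read-out is the striatum/cerebellum radioactivity-concentration ratio, taken at the 15, 30 and 60 min time frames.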

Striatum [4] = assay: Drug uptake in Sprague-Dawley rat striatum assessed per cm'3 at 37 MBq, iv treated 45 mins after DAT inhibitor GBR-12909 challenge measured after 30 mins; assay type: ADME, organism-based; details: in vivo, 0.5 h
Outline: (§3)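 This was the same rat after its baseline scan. It was pretreated with 1.5 mg/kg GBR12909 45 min before a second 37 MBq tracer injection, and dynamic PET acquisition ran 60 min from injection. Striatal uptake was given as %ID per cm³ for the 15, 30 and 60 min time-frames.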

Striatum [5] = assay: Drug uptake in Sprague-Dawley rat striatum assessed per cm'3 at 37 MBq, iv after 4 mins; assay type: ADME, organism-based; details: in vivo
Striatum [6] = assay: Drug uptake in Sprague-Dawley rat striatum assessed per cm'3 at 37 MBq, iv after 15 mins; assay type: ADME, organism-based; details: in vivo, 0.25 h
Outline: (§4)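 Baseline small-animal PET in one male Sprague–Dawley rat: 37 MBq (1 mCi) tracer injected, and full dynamic acquisition started at injection and ran 60 min. Images were reconstructed and coregistered with MRI. Striatal uptake was given as %ID per cm³ for the 15, 30 and 60 min time-frames.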

[7] = Ratio of drug uptake in striatum to cerebellum of Sprague-Dawley rat at 37 MBq, iv after 60 mins; assay type: ADME, organism-based; details: in vivo, 1 h; outline: as §2
Striatum [8] = assay: Drug uptake in Sprague-Dawley rat striatum assessed as reduction of striatal binding potential at 37 MBq, iv treated 45 mins after DAT inhibitor GBR-12909 challenge measured after 15 mins; assay type: ADME, organism-based; design: scale not given: the % may be the effect or the level left; details: in vivo, 0.25 h
Outline: (§5)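 The same animal then received 1.5 mg/kg GBR12909 45 min before a second 37 MBq dose, followed by another 60 min scan. Striatal binding potential was read for the 15, 30 and 60 min time-frames, and the reduction was expressed in %.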

Striatum [9] = assay: Drug uptake in Sprague-Dawley rat striatum assessed per cm'3 at 37 MBq, iv after 30 mins; assay type: ADME, organism-based; details: in vivo, 0.5 h; outline: as §4
[10] = Ratio of drug uptake in striatum to cerebellum of Sprague-Dawley rat at 37 MBq, iv treated 45 mins after DAT inhibitor GBR-12909 challenge measured after 15 mins; assay type: ADME, organism-based; details: in vivo, 0.25 h; outline: as §1
Striatum [11] = assay: Drug uptake in Sprague-Dawley rat striatum assessed as reduction of striatal binding potential at 37 MBq, iv treated 45 mins after DAT inhibitor GBR-12909 challenge measured after 30 mins; assay type: ADME, organism-based; design: scale not given: the % may be the effect or the level left; details: in vivo, 0.5 h; outline: as §5
Striatum [12] = assay: Drug uptake in Sprague-Dawley rat striatum assessed per cm'3 at 37 MBq, iv after 60 mins; assay type: ADME, organism-based; details: in vivo, 1 h; outline: as §4
Striatum [13] = assay: Drug uptake in Sprague-Dawley rat striatum assessed per cm'3 at 37 MBq, iv treated 45 mins after DAT inhibitor GBR-12909 challenge measured after 60 mins; assay type: ADME, organism-based; details: in vivo, 1 h; outline: as §3
[14] = Ratio of drug uptake in striatum to cerebellum of Sprague-Dawley rat at 37 MBq, iv after 30 mins; assay type: ADME, organism-based; details: in vivo, 0.5 h; outline: as §2
[15] = Ratio of drug uptake in striatum to cerebellum of Sprague-Dawley rat at 37 MBq, iv treated 45 mins after DAT inhibitor GBR-12909 challenge measured after 60 mins; assay type: ADME, organism-based; details: in vivo, 1 h; outline: as §1
Striatum [16] = assay: Drug uptake in Sprague-Dawley rat striatum assessed per cm'3 at 37 MBq, iv treated 45 mins after DAT inhibitor GBR-12909 challenge measured after 15 mins; assay type: ADME, organism-based; details: in vivo, 0.25 h; outline: as §3
Striatum [17] = assay: Drug uptake in Sprague-Dawley rat striatum assessed as reduction of striatal binding potential at 37 MBq, iv treated 45 mins after DAT inhibitor GBR-12909 challenge measured after 60 mins; assay type: ADME, organism-based; design: scale not given: the % may be the effect or the level left; details: in vivo, 1 h; outline: as §5

Sequence of Sodium-dependent dopamine transporter (Q01959 whole entry): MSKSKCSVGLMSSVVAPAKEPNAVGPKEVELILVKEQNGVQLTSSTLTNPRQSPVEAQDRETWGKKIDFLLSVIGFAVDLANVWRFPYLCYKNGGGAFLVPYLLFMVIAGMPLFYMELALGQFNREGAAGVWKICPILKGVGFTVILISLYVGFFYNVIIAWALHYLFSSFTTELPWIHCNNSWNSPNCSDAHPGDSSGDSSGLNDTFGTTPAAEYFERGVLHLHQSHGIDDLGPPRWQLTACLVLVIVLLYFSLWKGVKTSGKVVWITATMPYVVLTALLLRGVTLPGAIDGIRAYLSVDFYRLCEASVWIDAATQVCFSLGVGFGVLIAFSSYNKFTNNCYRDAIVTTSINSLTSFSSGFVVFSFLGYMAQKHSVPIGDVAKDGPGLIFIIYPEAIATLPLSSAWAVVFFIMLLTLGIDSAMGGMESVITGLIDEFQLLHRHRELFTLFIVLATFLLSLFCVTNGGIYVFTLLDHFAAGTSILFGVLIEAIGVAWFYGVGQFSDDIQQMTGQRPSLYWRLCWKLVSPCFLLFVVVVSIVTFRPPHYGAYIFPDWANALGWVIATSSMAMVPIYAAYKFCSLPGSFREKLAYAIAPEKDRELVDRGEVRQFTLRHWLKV

Compound | IC50 [1] [nM] | Ratio [2] | Ratio [3] | Activity (Striatum [4]) [%ID] | Drug uptake (Striatum [5]) [%] | Activity (Striatum [6]) [%ID] | Ratio [7] | Activity (Striatum [8]) [%] | Activity (Striatum [9]) [%ID] | Ratio [10] | Activity (Striatum [11]) [%] | Activity (Striatum [12]) [%ID] | Activity (Striatum [13]) [%ID] | Ratio [14] | Ratio [15] | Activity (Striatum [16]) [%ID] | Activity (Striatum [17]) [%]
COC(=O)[C@H]1[C@@H](c2ccc(C)cc2)C[C@@H]2CC[C@H]1N2CC#CCF | 3 | – | – | – | – | – | – | – | – | – | – | – | – | – | – | – | –
Cc1ccc([C@H]2C[C@@H]3CC[C@H]([C@H]2C(=O)O[11CH3])N3CC#CCF)cc1 | – | 1.67 | 2.4 | 1.6 | 2.22 | 2 | 5 | 32 | 2.1 | 1.25 | 41 | 2.1 | 1.2 | 3.6 | 1.61 | 2.1 | 57
